Where a SMILES comes first, the peptide text is derived from it. The star is where a group is joined. X2 = C[C@]12CC[C@@H]3c4ccc(OCC(=O)*)cc4CC[C@H]3[C@@H]1CCC2=O
Assays:
Mus musculus [1] = assay: Effect on femur length in ovariectomized mouse at 0.1103 mmol/kg, ip once daily for 4 weeks; format: functional
How it was run: (§1)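 Female Kuiming mice (7 weeks, 30.7 ± 3.1 g) ovariectomized, sham group abdominorotomy. From day 5, i.p. once daily for 4 weeks at 110.3 × 10-3 mmol/kg in 0.5% CMC. Left femur cleaned, length measured, defatted in chloroform-methanol (2:1, 2 × 3 h), dried 120 °C 6 h for dry weight, ashed 800 °C 8 h. Mineral content = ash/dry weight. Ash dissolved in 6 N HCl and diluted. Ca by o-methylphenolphthalein complexone, P by molybdenum blue. Lungs and livers weighed directly.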

Mus musculus [2] = assay: Effect on serum ALP lavel in ovariectomized mouse at 0.1103 mmol/kg, ip once daily for 4 weeks; format: functional
How it was run: (§2)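 OVX Kuiming mice dosed i.p. daily for 4 weeks in 0.5% CMC. Blood taken retro-orbitally on the day after the last dose, stood 30 min, spun at 3000 g for 20 min, serum stored at -20 °C. Calcium by o-methylphenolphthalein complexone, phosphorus by molybdenum blue, ALP by activity with disodium phenylphosphate substrate.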

Mus musculus [3] = assay: Effect on lung weight in ovariectomized mouse at 0.1103 mmol/kg, ip once daily for 4 weeks; format: functional; how it was run: as §1
Mus musculus [4] = assay: Effect on serum calcium level in ovariectomized mouse at 0.1103 mmol/kg, ip once daily for 4 weeks; format: functional; how it was run: as §2
Mus musculus [5] = assay: Effect on mineral content in ovariectomized mouse at 0.1103 mmol/kg, ip once daily for 4 weeks; format: functional; how it was run: as §1
Mus musculus [6] = assay: Effect on phosphorus level in ovariectomized mouse at 0.1103 mmol/kg, ip once daily for 4 weeks; format: functional; how it was run: as §1
Mus musculus [7] = assay: Effect on femur ash weight in ovariectomized mouse at 0.1103 mmol/kg, ip once daily for 4 weeks; format: functional; how it was run: as §1
Mus musculus [8] = assay: Effect on uterus weight in ovariectomized mouse at 0.1103 mmol/kg, ip once daily for 4 weeks; format: functional
How it was run: (§3)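 Female Kuiming mice (7 weeks old, 30.7 ± 3.1 g), abdominal OVX under pentobarbital (40.0 mg/kg i.p.). From day 5 after surgery, i.p. injection once daily for 4 weeks, compound in aqueous 0.5% CMC prepared just before use. The day after the last dose, mice were anesthetized and killed, and lungs, livers, spleens and uteri were removed and weighed directly. n = 12, ANOVA, p < 0.05.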

Mus musculus [9] = assay: Effect on calcium level in ovariectomized mouse at 0.1103 mmol/kg, ip once daily for 4 weeks; format: functional; how it was run: as §1
Mus musculus [10] = assay: Increase in body weight in ovariectomized mouse at 0.1103 mmol/kg, ip once daily for 4 weeks; format: functional
How it was run: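 Female Kuiming mice (30.7 ± 3.1 g) underwent abdominal OVX; the sham group had abdominorotomy only. From day 5 after surgery, i.p. dosing once daily for 4 weeks at 110.3 × 10-3 mmol/kg in aqueous 0.5% CMC. Body weight was recorded on the day of the last administration.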

Mus musculus [11] = assay: Effect on serum phosphorus level in ovariectomized mouse at 0.1103 mmol/kg, ip once daily for 4 weeks; format: functional; how it was run: as §2
Mus musculus [12] = assay: Effect on liver weight in ovariectomized mouse at 0.110 mmol/kg, ip once daily for 4 weeks; format: functional; how it was run: as §1
Mus musculus [13] = assay: Effect on dry weight of femurs in ovariectomized mouse at 0.1103 mmol/kg, ip once daily for 4 weeks; format: functional, Femur; how it was run: as §1
Mus musculus [14] = assay: Effect on spleen weight in ovariectomized mouse at 0.1103 mmol/kg, ip once daily for 4 weeks; format: functional; how it was run: as §3

Structure (SMILES)	Activity (Mus musculus [1])	Activity (Mus musculus [2])	Activity (Mus musculus [3])	Activity (Mus musculus [4])	Ratio (Mus musculus [5])	Activity (Mus musculus [6])	Activity (Mus musculus [7])	Activity (Mus musculus [8])	Activity (Mus musculus [9])	Activity (Mus musculus [10])	Activity (Mus musculus [11])	Activity (Mus musculus [12])	Activity (Mus musculus [13])	Activity (Mus musculus [14])
CC(C)[C@H](NC(=O)[C@H](CC(=O)O)NC(=O)CNC(=O)[C@@H](N)CCCNC(=N)N)C(=O)O (H-RGDV-OH)	1.614 cm	35.614 U/L	171 mg	2.011 mmol/L	0.394	24.759%	27.8 mg	61.1 mg	42.739%	33.4 g	1.605 mmol/L	1.153 g	58.8 mg	127 mg
C[C@]12CC[C@@H]3c4ccc(OCC(=O)N[C@@H](CCCNC(=N)N)C(=O)NCC(=O)N[C@@H](CC(=O)O)C(=O)N[C@@H](Cc5ccccc5)C(=O)O)cc4CC[C@H]3[C@@H]1CCC2=O (X2-RGDF-OH)	1.639 cm	32.407 U/L	179 mg	2.008 mmol/L	0.462	24.588%	24.7 mg	55.8 mg	49.55%	34.5 g	1.602 mmol/L	1.458 g	65.9 mg	140 mg
CC(C)[C@H](NC(=O)[C@H](CC(=O)O)NC(=O)CNC(=O)[C@H](CCCNC(=N)N)NC(=O)COc1ccc2c(c1)CC[C@@H]1[C@@H]2CC[C@]2(C)C(=O)CC[C@@H]12)C(=O)O (X2-RGDV-OH)	1.628 cm	32.229 U/L	168 mg	2.008 mmol/L	0.429	24.75%	21.9 mg	51.9 mg	47.173%	34.1 g	1.602 mmol/L	1.389 g	63.9 mg	131 mg
C[C@]12CC[C@@H]3c4ccc(O)cc4CC[C@H]3[C@@H]1CCC2=O [ESTRONE]	1.606 cm	36.271 U/L	176 mg	2.012 mmol/L	0.43	23.979%	20.8 mg	141.9 mg	43.84%	34.3 g	1.601 mmol/L	1.318 g	61.1 mg	150 mg
N=C(N)NCCC[C@H](N)C(=O)NCC(=O)N[C@@H](CC(=O)O)C(=O)N[C@@H](CO)C(=O)O	1.617 cm	36.643 U/L	168 mg	2.01 mmol/L	0.396	24.888%	27.8 mg	71 mg	43.48%	34 g	1.603 mmol/L	1.295 g	59.8 mg	138 mg
C[C@]12CC[C@@H]3c4ccc(OCC(=O)N[C@@H](CCCNC(=N)N)C(=O)NCC(=O)N[C@@H](CC(=O)O)C(=O)N[C@@H](CO)C(=O)O)cc4CC[C@H]3[C@@H]1CCC2=O (X2-RGDS-OH)	1.634 cm	32.371 U/L	173 mg	2 mmol/L	0.438	24.399%	22.6 mg	63.3 mg	47.613%	32.9 g	1.604 mmol/L	1.347 g	66.9 mg	129 mg

Source: ChEMBL document CHEMBL1145431, “Improved anti-osteoporosis potency and reduced endometrial membrane hyperplasia during hormone replacement therapy with estrogen-RGD peptide conjugates” (2007)
